Compound activity deposited in PubChem BioAssay by several laboratories.
Compounds with a hit are over-represented: about 4.1% of the library has one in this group of screens.
KCNK9 block – inhibitors of human KCNK9 two-pore domain potassium channel | HEK293 KCNK9, FluxOR thallium flux fluorescence; stronger effect = lower value | 310,000 tested, 1.2% active | B-score at 10 µM;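 active = ratio B-score over 3 SD below the library mean, with starting fluorescence within 5 SD of its mean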;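 also: negative B-score means less thallium flux so channel inhibition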
KCNQ1 pot – human KCNQ1 channel potentiation or activation; B-score at 10 µM; CHO-K1 KCNQ1, thallium flux FluxOR fluorescence; stronger effect = higher value; P51787; AID 2648; 310,000 tested, 0.35% active;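 active = fluorescence ratio B-score, a plate-corrected score, at least three library SD, with initial intensity B-score within 5 SD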
Target sequence (P51787 whole entry, looked up): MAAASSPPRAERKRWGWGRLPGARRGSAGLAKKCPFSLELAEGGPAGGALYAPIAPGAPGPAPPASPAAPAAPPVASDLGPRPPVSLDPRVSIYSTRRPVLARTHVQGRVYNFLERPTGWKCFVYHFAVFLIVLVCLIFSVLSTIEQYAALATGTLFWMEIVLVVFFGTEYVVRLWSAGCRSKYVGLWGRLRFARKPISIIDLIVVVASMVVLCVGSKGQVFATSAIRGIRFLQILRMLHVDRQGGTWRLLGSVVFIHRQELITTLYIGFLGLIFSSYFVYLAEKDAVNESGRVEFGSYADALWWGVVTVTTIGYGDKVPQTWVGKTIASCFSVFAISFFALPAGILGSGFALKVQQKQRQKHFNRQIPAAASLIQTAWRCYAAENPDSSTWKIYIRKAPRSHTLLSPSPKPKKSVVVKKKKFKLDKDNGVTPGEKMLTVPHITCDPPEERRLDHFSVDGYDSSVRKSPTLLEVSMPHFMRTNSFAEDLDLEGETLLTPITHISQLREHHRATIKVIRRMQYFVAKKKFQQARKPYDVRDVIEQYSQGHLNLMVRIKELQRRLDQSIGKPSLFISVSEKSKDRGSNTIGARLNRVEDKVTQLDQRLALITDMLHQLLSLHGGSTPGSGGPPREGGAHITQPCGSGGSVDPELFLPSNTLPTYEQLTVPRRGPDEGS
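Material: CHO-K1 cells stably expressing KCNQ1. Medium: assay buffer for compound exposure, DMSO matched across wells. Reagent: K+/Tl+ depolarizing stimulus. Compound dosing: single-concentration screen. Times: 37 °C overnight plating, 90-min dark dye load, 20-min compound pretreatment. Technique: FluxOR Tl+ flux fluorescence.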
KCNK3 block – human KCNK3 channel inhibition, primary screen. CHO-KCNK3 thallium flux, FluxOR fluorescence; stronger effect = lower value. B-score at 10 µM. AID 602410. 340,000 tested, 0.84% active;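 active = B-score under library mean minus 4 SD, starting fluorescence ratio at most library mean plus 5 SD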;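 also: more negative B-score means stronger inhibition of thallium flux through KCNK3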
KCNQ1 inh – inhibitors of human KCNQ1 potassium channel. CHO-K1 KCNQ1, FluxOR thallium flux fluorescence; stronger effect = higher value. B-score at 10 µM. 310,000 tested, 1.3% active. P51787. AID 2642;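 active = compounds whose thallium flux B-score, printed positive for inhibition, exceeds three library SD while starting fluorescence stays within three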;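 also: channel opened by potassium depolarization with thallium stimulus after 20 min compound exposure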
Cl transport mod – modulators of human KCC2 chloride dependent transport | AID 1456 | 190,000 tested, 2.2% active | KCC2 cells, thallium flux FluoZin-2 fluorescence | B-score of Tl+ flux slope (higher = more flux/activation; lower = inhibition) at 10 µM;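 active = thallium flux slope and its plate-corrected score both differing from the plate sample mean at a set confidence after two filtering rounds, in either direction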;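 also: slope of fluorescence scaled to starting intensity during 10 to 20 s after thallium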
hERG protect – shields human hERG channel from block by proarrhythmic agents | Q12809 | CHO-hERG, FluxOR thallium flux, dofetilide IC70 present | activation (rescue from dofetilide block), less the hit threshold, % at 10 µM | 310,000 tested, 0.51% active;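 active = activation above the mean of controls blocked by dofetilide plus 5 SD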;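 also: thallium influx through hERG after potassium depolarization seen as dye fluorescence rise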
KCNK9 block conf – confirmation of human KCNK9 potassium channel inhibitors. inhibition, % at 10 µM. shares compounds with KCNK9 block. HEK293 KCNK9 cells, FluxOR thallium flux fluorescence. AID 492992. 4,900 tested, 43% active;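 active = thallium signal inhibited by more than 5 SD of the compound-free buffer control wells, on both duplicate plates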;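 also: 0% = assay buffer control wells without compound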
Kir2-1 spec – mouse Kir2.1 off-target activity of KCNK9 modulators; shares compounds with KCNK9 block; Kir2.1 cells, FluxOR thallium flux fluorescence; inhibition, % at 10 µM; 4,900 tested, 4% active; AID 492993;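 active = thallium signal drop more than 5 SD beyond the mean of the no-compound control wells, seen in both duplicate plates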;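 also: signal is fluorescence rise after thallium addition divided by baseline fluorescence; plate controls were assay buffer only for no effect and full block by chlorpromazine control for full effect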
KCNK9 uninduced – second counter-screen for KCNK9 modulators: effect in non-induced cells; non-induced KCNK9-HEK293, FluxOR thallium flux; inhibition, % at 10 µM; shares compounds with KCNK9 block; AID 492997; 4,900 tested, 40% active;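 active = thallium signal drop beyond 5 SD of the untreated control mean, on both duplicate plates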;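 also: plate controls were buffer only IC0 wells for no effect and SID17386958 at its maximal inhibitory level for full effect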
Numbers without * were called inactive; i = inactive; · = not tested or not shown.

SMILES	KCNK9 block	KCNQ1 pot	KCNK3 block	KCNQ1 inh	Cl transport mod	hERG protect	KCNK9 block conf	Kir2-1 spec	KCNK9 uninduced
Cc1ccc(C)c(OCC(O)CN2CCC(CN3C(=O)c4cccc5cccc(c45)C3=O)CC2)c1 (centres undefined)	i	i	i	i	0.73	-22	i	i	i
Cc1cc(C)c(C(=O)N2CCCC(Nc3ccc(C)c(C)c3)C2)o1 (centres undefined)	i	i	i	i	·	-9	i	i	i
COc1cc(C(=O)COC(=O)c2ccc([N+](=O)[O-])o2)cc(OC)c1OC	·	·	i	·	·	·	·	·	·
COc1ccc(NC(=O)CN(C)C(=O)c2ccc(C)c(S(=O)(=O)N3CCCCC3)c2)cc1	·	·	i	·	·	·	·	·	·
COc1ccc(NC2CCCN(C(=O)c3cccc(N(C)C)c3)C2)cc1 (centres undefined)	i	i	i	i	·	-14	i	i	i
CC1(c2ccc(OCC#N)cc2)C=C(c2ccc(OCC#N)cc2)n2nc(C(F)(F)F)nc2N1 (centres undefined)	-9.2*	i	i	i	0.32	-7	43%*	i	44%*
COc1ccc(C(=O)N/N=C/c2ccc(OC)c(COc3ccc(F)cc3F)c2)cc1	i	i	i	i	·	-15	·	·	·
Cc1cc(C)cc(SCc2noc(C(=O)NCCC(C)C)c2C(=O)NCCC(C)C)c1	i	i	i	i	·	-7	i	i	i
Cc1cc(C)cc(-n2cccc2/C=C2/C(=N)N3C(=NC2=O)SN=C3S(C)(=O)=O)c1	i	i	i	10*	-3.7	-19	i	i	i
CC1CCCN(CCCOc2ccc(Cl)cc2Br)C1 (centres undefined)	i	i	i	i	-0.26	-1	·	·	·
CCc1ccc(N(C(=O)c2snc(C(N)=O)c2N)C(C(=O)NCC2CCCO2)c2cccs2)cc1 (centres undefined)	i	i	i	i	0.043	-18	i	i	i
CN(Cc1ccccc1)C(=O)c1ccccc1N(C)S(=O)(=O)c1ccccc1	·	·	i	·	·	·	·	·	·
CC(C)c1ccc(OCc2ccc(C(=O)N3CCN(c4ccccn4)CC3)cc2)cc1	i	i	i	6*	0.1	-8	i	i	i
CCN1/C(=C/c2ccc3ccccc3[n+]2CC)C=Cc2ccccc21	-18*	i	-9*	13*	-3.6	-38	86%*	94%*	59%*
O=C(c1ccco1)N1CCN(C2c3ccccc3-c3ccccc32)CC1	i	i	i	i	·	-13	·	·	·
Cc1cc(NC(=O)c2ccc(S(=O)(=O)N3CCOCC3)cc2)nc2c1c(=O)oc1ccccc12	i	i	·	i	·	-9	·	·	·
CC/C(=N\NC(=S)Nc1ccc(OC)cc1)c1ccc(OC(F)F)cc1	i	i	i	i	8.7*	0	i	i	i
COc1ccc(OC)c(NC(=O)CSc2nnc(CNC(=O)c3cccs3)o2)c1	i	i	i	i	·	-9	·	·	·
Cc1ccc(-c2csc3ncnc(Nc4ccc(C(=O)O)cc4)c23)cc1	i	i	i	i	-1.8	-10	·	·	·
COc1ccccc1C/C(N)=N/OC(=O)COc1ccc2ccccc2c1	i	i	i	i	·	-5	i	i	i
O=C(O)CN1C(=O)/C(=C\c2cccc(OCc3ccc(F)cc3)c2)SC1=S	i	i	i	i	·	-4	·	·	·
O=C(N/N=C/c1cc(Cl)cc([N+](=O)[O-])c1O)c1cc(-c2ccccn2)nc2ccccc12	i	i	i	i	-1.7	-18	i	i	28%*
C=C(C(=O)c1ccccc1)C(C(=C)C(=O)c1ccccc1)c1ccc(OC)cc1	i	i	i	i	-0.54	-4	·	·	·
COc1ccc(CN2CCCC(C(=O)c3ccc(Cl)cc3)C2)cc1Cn1cccn1 (centres undefined)	i	i	i	i	·	-23	i	i	i
Nc1nnnn1/N=C/c1cc(Br)ccc1O	i	i	i	i	·	-11	·	·	·
SMILES	KCNK9 block	KCNQ1 pot	KCNK3 block	KCNQ1 inh	Cl transport mod	hERG protect	KCNK9 block conf	Kir2-1 spec	KCNK9 uninduced
COc1ccc(CC(C)CC(=O)Nc2ccc(OC)cc2)cc1 (centres undefined)	i	i	i	i	·	-13	·	·	·
O=C(NCc1ccccc1)[C@]1(C(F)(F)F)C[C@H](CCc2ccccc2)CCCO1	i	i	i	i	·	-8	i	i	i
COc1cc(/C=N/NC(=O)c2ccc([N+](=O)[O-])cc2Cl)cc(Br)c1O	i	i	i	i	-1.2	-6	·	·	·
COc1ccc2c3c(c(=O)oc2c1OCC(N)=O)CCCC3	i	i	i	i	·	-1	·	·	·
CCOc1ccc(C(CC(=O)O)NC(=O)c2cccs2)cc1 (centres undefined)	i	i	i	i	2.2	-8	·	·	·
Cc1ccc(C(CCN(Cc2ccccc2)C(=O)c2ccco2)c2ccco2)cc1 (centres undefined)	i	i	i	i	-0.42	-33	·	·	·
CCc1ccc(NC(=O)N(CCN2CCOCC2)Cc2ccc3c(c2)CCCN3CC)cc1	i	i	i	i	-0.55	-13	·	·	·
Clc1ccc(C(c2nnnn2C2CCCCC2)N(Cc2cccnc2)Cc2ccco2)cc1 (centres undefined)	-11*	i	i	i	-1.6	-9	i	i	45%*
CC(C)C(=O)Nc1cccc(C(=O)NCCc2ccc(S(N)(=O)=O)cc2)c1	i	i	i	i	·	-10	·	·	·
O=C(COc1ccc(Cl)cc1Cl)N1CCCN(C(=O)COc2ccc(Cl)cc2Cl)CC1	-11*	i	i	i	0.0024	-15	36%*	i	i
Cc1oc(-c2cccs2)nc1CN1CCC(c2ccccc2)CC1	i	i	i	i	0.68	-11	i	i	i
CCOc1ccc(C(=O)N2CCN(CC(=O)N3CCCC3)CC2)cc1OCC	·	·	i	·	·	·	·	·	·
CC(c1ccccc1)N(CC(=O)NC1CCCCC1)S(=O)(=O)c1cccc(C(F)(F)F)c1 (centres undefined)	-8.2*	i	i	i	-0.24	-9	49%*	i	47%*
CCOC(=O)C1CC2=C(CC(C)(C)CC2=O)N(CCOC)C1=O (centres undefined)	·	·	i	·	·	·	·	·	·
CC(C)c1ccc(OCC(=O)N2CCc3ccccc3C2)cc1	i	i	i	i	·	-4	i	i	i
O=C(CN1CCN(c2ncccn2)CC1)NCCC1=CCCCC1	i	i	i	i	0.38	0	·	·	·
